In ChEMBL document CHEMBL5136969, “A niclosamide-tobramycin hybrid adjuvant potentiates cefiderocol against P. aeruginosa” (2021):
The source made the active and inactive calls.

Assays:
Klebsiella pneumoniae = experiment: Antibacterial activity against Klebsiella pneumoniae KP116381 assessed as reduction in bacterial growth after 18 hrs by microbroth dilution method; assay type: functional
Method in brief: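 CLSI broth microdilution. Overnight cultures were adjusted in saline to 0.5 McFarland, diluted 1:50 in Mueller-Hinton broth (MHB), and inoculated at about 5 × 10^5 CFU/mL. Agents were 2-fold serially diluted in MHB, mixed 1:1 with inoculum, and held at 37 °C for 18 h. MIC was the lowest concentration with no visible turbidity, confirmed at 590 nm.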

Pseudomonas aeruginosa [1] = experiment: Antibacterial activity against MDR clinical isolate Pseudomonas aeruginosa PA88949 assessed as reduction in bacterial growth after 18 hrs by microbroth dilution method; assay type: functional
Method in brief: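 Broth microdilution per CLSI in Mueller-Hinton broth (MHB). Overnight cultures were adjusted to 0.5 McFarland in saline, diluted 1:50 in MHB, and added at about 5 × 10^5 CFU/mL final to equal volumes of 2-fold serial dilutions of agent. Incubation was 18 h at 37 °C. MIC was the lowest concentration with no visible turbidity, confirmed by absorbance at 590 nm.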

Pseudomonas aeruginosa [2] = experiment: Antibacterial activity against colistin-resistant clinical isolate Pseudomonas aeruginosa PA91433 assessed as potentiation of cefiderocol antibacterial activity by measuring FIC index after 18 hrs by microbroth dilution method; assay type: functional
Method in brief: (§1)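 Checkerboard in MHB (iron-replete, not iron-depleted CAMHB). Cefiderocol was 2-fold serially diluted along one axis and the adjuvant along the other. Inoculum was 0.5 McFarland diluted 1:50, about 5 × 10^5 CFU/mL final. Incubation was 18 h at 37 °C, with turbidity read visually and confirmed at 590 nm. FIC was the MIC in combination over the MIC alone for each agent, and the FIC index was their sum. Cut-offs were ≤0.5 synergy, >0.5–4 additive, >4 antagonism.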

Pseudomonas aeruginosa [3] = experiment: Antibacterial activity against MDR clinical isolate Pseudomonas aeruginosa PA100036 assessed as reduction in bacterial growth after 18 hrs in presence of cefiderocol by microbroth dilution method; assay type: functional
Method in brief: (§2)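 Checkerboard in MHB. Cefiderocol was 2-fold serially diluted along one axis and the adjuvant along the other. Inoculum was prepared from 0.5 McFarland saline suspensions diluted 1:50 in MHB, giving about 5 × 10^5 CFU/mL final. Plates ran 18 h at 37 °C, with turbidity confirmed at 590 nm. FIC = combination MIC ÷ MIC alone for each agent, and FIC index = sum of both. Interpretation: ≤0.5 synergy, >0.5–4 additive, >4 antagonism.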

Acinetobacter baumannii [4] = experiment: Potentiation of cindamycin-induced antibiotic activity against Acinetobacter baumannii ATCC 17978 assessed as MIC fold reduction at 8 ug/ml after 18 hrs by microbroth dilution method; assay type: functional; settings: dose 8 µg/ml
Method in brief: (§3)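 Adjuvant held at a fixed 8 μg/mL while the antibiotic was 2-fold serially diluted in Mueller-Hinton broth (MHB), per CLSI microbroth dilution. Overnight cultures were adjusted in saline to 0.5 McFarland, then diluted 1:50 in MHB to about 5 × 10^5 CFU/mL final, and incubated 18 h at 37 °C. MIC was the lowest concentration with no visible turbidity, confirmed at 590 nm. Fold potentiation = MIC alone / MIC with adjuvant.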

Escherichia coli [5] = experiment: Antibacterial activity against Escherichia coli 107115 assessed as reduction in bacterial growth after 18 hrs by microbroth dilution method; assay type: functional
Method in brief: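 CLSI microbroth dilution in MHB. Overnight cultures were adjusted to 0.5 McFarland in saline, diluted 1:50, and inoculated at about 5 × 10^5 CFU/mL. Agents were 2-fold serially diluted and incubated 18 h at 37 °C. MIC is the lowest concentration without visible turbidity, confirmed by absorbance at 590 nm. Medium with and without cells served as controls.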

Pseudomonas aeruginosa [6] = experiment: Potentiation of cefiderocol-induced antibiotic activity against MDR clinical isolate Pseudomonas aeruginosa PA259 assessed as MIC fold reduction at 8 ug/ml after 18 hrs by microbroth dilution method; assay type: functional, organism-based; settings: dose 8.0 µg/ml
Method in brief: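 Initial screen in MHB using a fixed 8 μg mL−1 of adjuvant combined with each antibiotic under 2-fold dilution. Broth microdilution used about 5 × 10^5 CFU/mL at 37 °C for 18 h, with visible turbidity read and confirmed at 590 nm. Fold-potentiation = antibiotic MIC alone ÷ antibiotic MIC with adjuvant.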

Acinetobacter baumannii [7] = experiment: Potentiation of ciprofloxacin-induced antibiotic activity against Acinetobacter baumannii ATCC 17978 assessed as MIC fold reduction at 8 ug/ml after 18 hrs by microbroth dilution method; assay type: functional; settings: dose 8 µg/ml; method in brief: as §3
Pseudomonas aeruginosa [8] = experiment: Antibacterial activity against MDR clinical isolate Pseudomonas aeruginosa PA88949 assessed as reduction in bacterial growth after 18 hrs in presence of cefiderocol by microbroth dilution method; assay type: functional; method in brief: as §2
Pseudomonas aeruginosa [9] = experiment: Antibacterial activity against MDR clinical isolate Pseudomonas aeruginosa PA88949 assessed as potentiation of cefiderocol antibacterial activity by measuring FIC index after 18 hrs by microbroth dilution method; assay type: functional; method in brief: as §1
Pseudomonas aeruginosa [10] = experiment: Potentiation of ceftolozane-induced antibiotic activity against MDR clinical isolate Pseudomonas aeruginosa PA259 assessed as MIC fold reduction at 8 ug/ml after 18 hrs by microbroth dilution method; assay type: functional, organism-based; settings: dose 8.0 µg/ml; method in brief: as §3
Pseudomonas aeruginosa [11] = experiment: Antibacterial activity against MDR clinical isolate Pseudomonas aeruginosa PA108590 assessed as reduction in bacterial growth after 18 hrs in presence of cefiderocol by microbroth dilution method; assay type: functional; method in brief: as §2
Pseudomonas aeruginosa [12] = experiment: Antibacterial activity against […] Pseudomonas aeruginosa PAO1 assessed as potentiation of cefiderocol antibacterial activity by measuring FIC index after 18 hrs by microbroth dilution method; assay type: functional; method in brief: as §2
Acinetobacter baumannii [13] = experiment: Potentiation of ceftazidime-induced antibiotic activity against Acinetobacter baumannii ATCC 17978 assessed as MIC fold reduction at 8 ug/ml after 18 hrs by microbroth dilution method; assay type: functional; settings: dose 8 µg/ml; method in brief: as §3
Pseudomonas aeruginosa [14] = experiment: Potentiation of minocycline-induced antibiotic activity against Pseudomonas aeruginosa PAO1 assessed as MIC fold reduction at 8 ug/ml after 18 hrs by microbroth dilution method; assay type: functional; settings: dose 8 µg/ml; method in brief: as §3
Escherichia coli [15] = experiment: Potentiation of minocycline-induced antibiotic activity against Escherichia coli ATCC 25922 assessed as MIC fold reduction at 8 ug/ml after 18 hrs by microbroth dilution method; assay type: functional; settings: dose 8 µg/ml; method in brief: as §3
Escherichia coli [16] = experiment: Potentiation of linezolid-induced antibiotic activity against Escherichia coli ATCC 25922 assessed as MIC fold reduction at 8 ug/ml after 18 hrs by microbroth dilution method; assay type: functional; settings: dose 8 µg/ml; method in brief: as §3
Escherichia coli [17] = experiment: Antibacterial activity against Escherichia coli 107115 assessed as reduction in bacterial growth after 18 hrs in presence of cefiderocol by microbroth dilution method; assay type: functional
Method in brief: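 Checkerboard in Mueller-Hinton broth: cefiderocol 2-fold diluted on one axis, adjuvant 2-fold on the other. Overnight cultures were adjusted to 0.5 McFarland in saline, diluted 1:50 in MHB, and inoculated at about 5 × 10^5 CFU/mL. Incubation was 18 h at 37 °C. Turbidity was read visually and confirmed at 590 nm. FIC index = FIC of antibiotic + FIC of adjuvant; ≤0.5 synergy, >4 antagonism.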

Pseudomonas aeruginosa [18] = experiment: Antibacterial activity against MDR clinical isolate Pseudomonas aeruginosa PA260 assessed as reduction in bacterial growth after 18 hrs in presence of cefiderocol by microbroth dilution method; assay type: functional; method in brief: as §2
Pseudomonas aeruginosa [19] = experiment: Potentiation of moxifloxacin-induced antibiotic activity against Pseudomonas aeruginosa PAO1 assessed as reduction in microbial growth at 8 ug/ml after 18 hrs by microbroth dilution method relative to control; settings: PAO1, 18 h, read-out: GI

Structure (SMILES): NC[C@H]1O[C@H](O[C@H]2[C@H](OCCCCc3cn(-c4ccc(NC(=O)c5cc(Cl)ccc5O)cc4)nn3)[C@@H](O[C@H]3O[C@H](CO)[C@@H](O)[C@H](N)[C@H]3O)[C@H](N)C[C@@H]2N)[C@H](N)C[C@@H]1O
- MIC (Klebsiella pneumoniae): > 128 µg/mL
- MIC (Pseudomonas aeruginosa [1]): > 128 µg/mL
- FIC (Pseudomonas aeruginosa [2]): 0.016
- MIC (Pseudomonas aeruginosa [3]): 0.25 µg/mL
- fold change (FC) (Acinetobacter baumannii [4]): 4
- MIC (Escherichia coli [5]): > 128 µg/mL
- Activity (Pseudomonas aeruginosa [6]): Active
- fold change (FC) (Acinetobacter baumannii [7]): 4
- MIC (Pseudomonas aeruginosa [8]): 0.25 µg/mL
- FIC (Pseudomonas aeruginosa [9]): 1
- Activity (Pseudomonas aeruginosa [10]): Active
- MIC (Pseudomonas aeruginosa [11]): 4 µg/mL
- FIC (Pseudomonas aeruginosa [12]): 0.258
- fold change (FC) (Acinetobacter baumannii [13]): 4
- fold change (FC) (Pseudomonas aeruginosa [14]): 4
- fold change (FC) (Escherichia coli [15]): 4
- fold change (FC) (Escherichia coli [16]): 4
- MIC (Escherichia coli [17]): 0.25 µg/mL
- MIC (Pseudomonas aeruginosa [18]): 0.125 µg/mL
- inhibition of growth at 8 µg/mL (Pseudomonas aeruginosa [19]): 100%
